Measured values: article PMC5466536 (British Journal of Pharmacology, 2017)
Several values for one entry are separate records, joined by “and”; a condition that tells them apart may be missing. Equal entries are not always repeated.

How the values were obtained:
[1] = system: intracranial aneurysm (IA); assay: Rat IA model, histological analysis of induced IAs; format: in vivo, Sprague–Dawley rats; conditions: for growth (size) of induced IAs: KRP‐203 0.01 and BAF312 0.3 mg·kg^−1 daily
Procedure, shortened: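 IA induced at the right ACA-OA bifurcation, contralateral to carotid ligation. Rats randomized and given test compound p.o. (suspended in 0.5% methylcellulose) throughout. Specimens prepared at 12 weeks; 5 μm sections immunostained. Aneurysm size and infiltrating macrophage number assessed.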

Systemic blood pressure = format: in vivo, Sprague–Dawley rats; conditions: rats
Procedure, shortened: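 Oral dosing after IA induction, vehicle 0.5% methylcellulose. Blood pressure measured in conscious rats by tail-cuff, without anaesthesia. Systolic, mean and diastolic values each taken as the mean of at least three measurements.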

HCtAEC monolayer = assay: Permeability assay; format: cell-based, human; conditions: for effect on the ASP4058‐mediated inhibition of endothelial permeability: ASP4058 100 nM, TASP0277308 pretreated 1 h, EHop‐016 30 min
Procedure, shortened: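 HCtAECs (10^5 per well) grown overnight on collagen-coated Transwell inserts (0.4 μm pore) in growth medium, then overnight in serum-free defined medium. Compound or vehicle (0.1% DMSO) added to both compartments for 1 h. 250 μg·mL−1 FITC-dextran (2000 kDa) then added to the upper compartment; diffusion into the lower compartment read after 1 h (ex 490/em 520 nm). Antagonist pretreatment 1 h or Rac inhibitor 30 min, before 100 nM agonist. Duplicates, 37°C.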

THP‐1 cells = assay: Chemotaxis assay; format: cell-based, human; conditions: 100 nM ASP4058, MCP‐1 10 ng·mL^−1, 3 h
Procedure, shortened: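 Migrated-cell Transwell assay (5.0 μm pore) without an endothelial layer. Test compound diluted in RPMI 1640 with 0.1% fatty-acid-free BSA; compound or vehicle (0.1% DMSO) added to both compartments. THP-1 cells (5 × 10^5 per well) added to the upper and MCP-1 (10 ng·mL−1) to the lower compartment simultaneously. After 3 h at 37°C, migrated cells quantified by ATP-based luminescence; duplicates.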

[2] = target: S1P1 receptors in HCtAECs (Homo sapiens, UniProt P21453); assay: cAMP assay; format: cell-based
Chain of S1P1 receptors in HCtAECs (P21453 whole entry): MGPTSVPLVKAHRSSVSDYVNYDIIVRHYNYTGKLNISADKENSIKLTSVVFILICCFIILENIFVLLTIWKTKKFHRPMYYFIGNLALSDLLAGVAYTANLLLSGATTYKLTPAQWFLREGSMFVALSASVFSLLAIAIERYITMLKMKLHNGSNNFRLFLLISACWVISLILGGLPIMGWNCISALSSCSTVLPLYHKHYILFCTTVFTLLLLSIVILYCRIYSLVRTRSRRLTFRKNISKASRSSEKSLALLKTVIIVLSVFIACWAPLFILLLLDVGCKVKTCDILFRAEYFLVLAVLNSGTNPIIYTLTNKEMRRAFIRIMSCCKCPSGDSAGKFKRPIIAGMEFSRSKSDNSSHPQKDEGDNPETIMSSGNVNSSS
Procedure, shortened: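 HCtAECs seeded at 2 × 10^4 per well and kept overnight. Test compound diluted in HBSS (pH 7.2) containing 5 mM HEPES (pH 7.5), 0.1% fatty-acid-free BSA and 0.5 mM IBMX. Cells stimulated with 1 μM forskolin plus compound for 20 min at 37°C. Lysis in HEPES/CaCl2/Triton X-100 buffer; cAMP measured with a LANCE cAMP kit. Duplicates.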

[3] = rats, oral, 14 days at 0.1 mg·kg^−1; ref Yamamoto et al., 2014; cited from earlier work
[4] = system: THP‐1 cells across HCtAEC monolayer; assay: Trans‐endothelial migration assay; format: cell-based, human; conditions: MCP‐1 100 ng·mL^−1, 3 h
Procedure, shortened: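 HCtAECs (10^5 per well) grown overnight on Transwell inserts (5.0 μm pore) in growth medium. Compound in serum-free defined medium, or vehicle (0.1% DMSO), added to both compartments. At the same time, THP-1 cells (5 × 10^5) added above and MCP-1 (100 ng·mL−1) below. After 3 h at 37°C, migrated cells quantified by ATP luminescence. Antagonist co-added with 100 nM agonist; duplicates.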

[5] = system: IA walls at ACA‐OA bifurcation; assay: In vivo vascular permeability assay; design: species or system Sprague–Dawley rats; conditions: day 7, BAPN
Procedure, shortened: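 Rats after IA induction, with 3-aminopropionitrile to facilitate formation, dosed p.o. once daily from just after surgery; vehicle 0.5% methylcellulose. On day 7, under deep anaesthesia, Evans blue (45 mg·kg−1) injected intra-arterially via the right common carotid (proximal side clamped), then 4% paraformaldehyde perfusion. Age-matched Sprague–Dawley rats served as controls. Frozen sections imaged confocally (ex 620/em 680 nm); stained area thresholded, particles >4 pixel square counted.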

[6] = Plasma concentration of ASP4058 in rat aneurysm model; format: in vivo, rats
Procedure, shortened: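 Rats dosed orally at 0.01 mg·kg−1 for 12 weeks. Plasma collected just before and 1, 2, 4, 8 and 24 h after the last dose. Plasma separated by centrifugation and stored at −20°C or lower. Samples prepared by protein precipitation and quantified by HPLC–tandem mass spectrometry.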

[7] = system: lymphocytes / monocytes in peripheral blood; assay: Peripheral blood lymphocyte and monocyte count in rat IA model; format: in vivo, Sprague–Dawley rats; conditions: rats
Procedure, shortened: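 Oral dosing after IA induction. Agonist suspended in 0.5% methylcellulose; antagonist suspended in 5% arabic gum and given twice daily. Peripheral lymphocyte and monocyte counts taken after the dosing period (4 weeks for the antagonist).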

[8] = target: S1P1 receptors expressed on HCtAEC (Homo sapiens, UniProt P21453); assay: S1P1 receptor internalization assay; format: cell-based; conditions: mean ± SEM, n = 5
Chain of S1P1 receptors expressed on HCtAEC (P21453 whole entry): as above
Procedure, shortened: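 HCtAECs (10^5 per well) seeded overnight, then exposed for 1 h at 37°C to test compound diluted in serum-free defined medium. Cells washed in ice-cold PBS and detached with Accutase. Staining with mouse anti-S1P1 (30 min on ice), then PE anti-mouse IgG; IgG2b isotype control; dead cells excluded by 7-AAD or SYTOX Blue. Isotype-subtracted geoMFI normalized to vehicle, expressed as % of control.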

[9] = system: intracranial aneurysm (IA); assay: Non‐human primate model of IAs; format: in vivo; conditions: Macaca fascicularis, 0.1 mg·kg^−1 once daily, 52 weeks, n = 3
Procedure, shortened: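 Female Macaca fascicularis (11 years old, 3.4 kg average), held under a 12 h light–dark cycle. IAs induced by two-step surgery at a 2 week interval. Test compound given once daily. At 52 weeks, five intracranial bifurcation sites per animal examined for IA formation, scored as breakage of the lamina elastica.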

hS1P1 = conditions: S1P2, S1P3, S1P4 versus S1P1/S1P5; ref Yamamoto et al., 2014; cited from earlier work
[10] = KRP‐203 0.01 or BAF312 0.3 mg·kg^−1, 4 weeks after IA induction
[11] = p.o., 12 weeks after IA induction
[12] = rats, TASP0277308 100 or 300 mg·kg^−1 p.o. twice daily, 4 weeks, BAPN
[13] = TASP0277308 100 or 300 mg·kg^−1 p.o. twice daily, 4 weeks

In the case of `Cl.NC(CO)(CO)CCc1ccc(Sc2cccc(OCc3ccccc3)c2)cc1Cl` [KRP‐203, 2‐amino‐2‐[2‐(4‐{[3‐(benzyloxy)phenyl]sulfanyl}‐2‐chlorophenyl)ethyl]propane‐1,3‐diol hydrochloride, reference compound], the “growth (size) of induced IAs” value ([1]; rats, 4 weeks, BAPN) is reported as “significantly suppressed the growth” and the systemic blood pressure (Systemic blood pressure; [10]) is reported as “without influencing”.

For `CCc1cc(/C(C)=N/OCc2ccc(C3CCCCC3)c(C(F)(F)F)c2)ccc1CN1CC(C(=O)O)C1` [BAF312, 1‐{4‐[(1E)‐N‐{[4‐cyclohexyl‐3‐(trifluoomethyl)benzyl]oxy}ethanimidoyl]‐2‐ethylbenzyl}azetidine‐3‐carboxylic acid, reference compound], the “growth (size) of induced IAs” value ([1]; rats, 4 weeks, BAPN) was “significantly suppressed the growth” and the systemic blood pressure (Systemic blood pressure; [10]) was “without influencing”.

With `CCn1c2ccccc2c2cc(Nc3ccnc(NCCCN4CCOCC4)n3)ccc21` [EHop‐016] the “effect on the ASP4058‐mediated inhibition of endothelial permeability” value (HCtAEC monolayer) was “ameliorated the effect of ASP4058 on permeability”.

In the case of `CCCCCCCCc1ccc(CCC(N)(CO)CO)cc1.Cl` [fingolimod, 2‐amino‐2‐[2‐(4‐octylphenyl)ethyl]propane‐1,3‐diol hydrochloride, reference compound], the “size of IAs induced” value ([1]; rats, fingolimod daily during whole period, 4 weeks, BAPN) is reported as “significantly exacerbated the IA size” and the systemic blood pressure (Systemic blood pressure; fingolimod for 4 weeks after IA induction) is reported as “without influencing”.

In the case of `C[C@H](Oc1ccc(-c2nc(-c3ccc4[nH]cnc4c3)no2)cc1C(F)(F)F)C(F)(F)F.Cl` [ASP4058, 5‐{5‐[3‐(trifluoromethyl)‐4‐{[(2S)‐1,1,1‐trifluoropropan‐2‐yl]oxy}phenyl]‐1,2,4‐oxadiazol‐3‐yl}‐1H–benzimidazole hydrochloride], the “MCP‐1‐dependent migration (chemotaxis) of THP‐1 cells without HCtAEC monolayer” value (THP‐1 cells) is given as “failed to inhibit”, the IC50 [2] is given as 2.1 nM and the “plasma concentration at the maximum” value [3] is given as 16.4 ± 0.463 ng/mL. For the same compound, the “plasma concentration at the maximum (equivalent)” value [3] was 37.1 ± 1.05 nM, the “MCP‐1‐induced trans‐endothelial migration of THP‐1 cells” value [4] was “concentration‐dependently inhibited” and the “leakage of FITC‐dextran (2000 kDa) across the endothelial monolayer” value (HCtAEC monolayer; 10 nM ASP4058, 1 h treatment, 1 h diffusion, concentration‐dependent) was “statistically significant inhibition”. For the same compound, the “Evans blue leakage (stained area) at the ACA‐OA bifurcation after IA induction” value ([5]; rats, 0.1 mg·kg^−1 p.o. once daily) was “almost complete suppression”, the “Evans blue leakage (stained area) at the ACA‐OA bifurcation after IA induction” value ([5]; rats, 0.01, 0.1 mg·kg^−1 p.o. once daily) was “dose‐dependently ameliorated” and the “Plasma concentration, 4 h” value ([6]; 0.01 mg·kg^−1, 12 weeks, 4 h after last administration, mean ± SEM, n = 3) was 8.8 ± 1.6 nM. The “Plasma concentration, 24 h” value ([6]; 0.01 mg·kg^−1, 12 weeks, 24 h after last administration, mean ± SEM, n = 3) was 4.5 ± 0.6 nM, the “Plasma concentration, Pre” value ([6]; 0.01 mg·kg^−1, 12 weeks, just before last administration, mean ± SEM, n = 3) was 5.4 nM and 5.4 ± 0.7 nM and the concentration at 1 h ([6]; plasma, oral, 0.01 mg·kg^−1) was 6.3 ± 0.9 nM. The concentration at 2 h ([6]; plasma, oral, 0.01 mg·kg^−1) was 4.9 ± 1.6 nM, the concentration at 4 h ([6]; plasma, oral, 0.01 mg·kg^−1) was 8.8 nM and the concentration at 8 h ([6]; plasma, oral, 0.01 mg·kg^−1) was 7.9 ± 1.4 nM. For the same compound, the concentration at 24 h ([6]; plasma, oral, 0.01 mg·kg^−1) was 4.5 nM, the “IA development measured by the size of the IA induced” value ([1]; rat model, p.o. during entire period of IA induction, 12 weeks) was “dose‐dependently suppressed IA development” and the “incidence of IAs” value ([1]; rat model, p.o. during whole period, 12 weeks) was “did not affect the incidence”. For the same compound, the “dose at which the suppressive effect on the size of the IA was observed” value ([1]; rat model, p.o., 12 weeks) was 0.01 mg/kg, the “macrophage infiltration in the lesion” value ([1]; rat model, p.o., 12 weeks after induction) was “inhibited the macrophage infiltration” and the “expression of MCP‐1 in the IA lesion” value ([1]; rats, ASP4058 0.03 mg·kg^−1, immunostaining) was “almost completely suppressed”. For the same compound, the “IA‐associated degenerative change of the media (thinning of smooth muscle layer)” value ([1]; rats, ASP4058 0.03 mg·kg^−1, α‐SMA staining, 12 weeks) was “ameliorated the IA‐associated degenerative change of the media”, the “enlargement of pre‐existing aneurysm” value ([1]; rats, ASP4058 0.1 mg·kg^−1 once daily started 1 week after IA induction, examined at 7 weeks, BAPN) was “significantly inhibited the enlargement” and the peripheral lymphocyte number ([7]; ASP4058 0.01 mg·kg^−1 p.o., 12 weeks) was “did not decrease”. For the same compound, the “monocyte count in peripheral blood” value ([7]; ASP4058 p.o., 12 weeks after IA induction) was “without significantly influencing”, the “dose at which the decrease in lymphocyte count reached a plateau” value [7, 11] was 0.1 mg/kg and the “dose suppressing the lymphocyte number in peripheral blood” value [7, 11] was “higher than 0.03 mg·kg^−1”. For the same compound, the blood pressure (Systemic blood pressure; ASP4058 0.1 mg·kg^−1 started 1 week after induction, measured at 7 weeks) was “without affecting the blood pressure”, the systemic blood pressure (Systemic blood pressure; ASP4058 p.o. for 12 weeks after IA induction) was “without significantly influencing” and the “S1P1 receptor expression level on HCtAECs (surface, δ geoMFI)” value ([8]; 100 nM ASP4058, 1 h) was 86 ± 14 % of control. For the same compound, the “S1P1 receptor expression level on HCtAECs (surface, δ geoMFI)” value ([8]; 1000 nM ASP4058, 1 h) was 23 ± 4.3 % of control, the “IA formation compared with the vehicle‐treated group” value [9] was “tended to be suppressed” and the “potency for other S1P receptor subtypes relative to S1P1 and S1P5 (times less)” value (hS1P1) was “at least 100 times”.

For `CCn1c(Oc2cccc(N3CCN(C)CC3)c2)nnc1[C@@H](C)NS(=O)(=O)c1ccc(Cl)c(Cl)c1` [TASP0277308, 3,4‐dichloro‐N‐[(1R)‐1‐{4‐ethyl‐5‐[3‐(4‐methylpiperazin‐1‐yl)phenoxy]‐4H‐1,2,4‐triazol‐3‐yl}ethyl]benzenesulfonamide, reference compound], the “effect on the ASP4058‐mediated inhibition of endothelial permeability” value (HCtAEC monolayer) was “reversed”, the “macrophage infiltration in IA lesions” value [1, 12] was “did not suppress” and the “size of the IA” value [1, 12] was “did not suppress either the macrophage infiltration in IA lesions or reduce the size”. For the same compound, the peripheral lymphocyte count [7, 13] was “potently decreased”, the peripheral monocyte count [7, 13] was “without influencing” and the systemic blood pressure (Systemic blood pressure; [13]) was “without influencing”.
